# In ChEMBL document CHEMBL1159327, “(+)-7S-Hydroxyxestospongin A from the marine sponge Xestospongia sp. and absolute configuration of (+)-xestospongin D” (2002):
# Activity calls are given as the source filed them. No cut-off for these calls is given here.
# Columns and labels:
# Nakaseomyces glabratus [1] = test: Antimicrobial activity against Candida glabrata after 16 to 18 hrs by microbroth dilution assay; type: functional
# How it was run: (§1)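 Broth microdilution susceptibility testing, adapted with minor changes from a published method, incubated at 37 °C for 16–18 h; read-out is the minimum inhibitory concentration. C. krusei and C. glabrata strains came from the University of Texas Medical Center. C. albicans UCD FR1 was raised in-house by repeated passage through Sabouraud medium containing inhibitory fluconazole concentrations.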
# Oryctolagus cuniculus = organism: Oryctolagus cuniculus; test: Inhibition of IP3-sensitive Ca2+ channel activity in endoplasmic reticulum of rabbit cerebellum assessed as Ca2+ release; type: tissue-based
# Candida albicans [2] = test: Antimicrobial activity against fluconazole-resistant Candida albicans ATCC 14503 after 16 to 18 hrs by microbroth dilution assay; type: functional; how it was run: as §1
# Pichia kudriavzevii [3] = test: Antimicrobial activity against Candida krusei after 16 to 18 hrs by microbroth dilution assay; type: functional; how it was run: as §1
# Candida albicans [4] = test: Antimicrobial activity against Candida albicans UCD FRI after 16 to 18 hrs by microbroth dilution assay; type: functional; how it was run: as §1
# Candida albicans [5] = test: Antimicrobial activity against fluconazole-resistant Candida albicans ATCC 14503 up to 300 ug/disk by disk diffusion method; type: functional, organism-based
# Pichia kudriavzevii [6] = test: Antimicrobial activity against Candida krusei up to 300 ug/disk by disk diffusion method; type: functional, organism-based
# How it was run: (§2)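 Disk diffusion antifungal test, up to 300 μg/disk, read as a zone of inhibition. C. glabrata and C. krusei were clinical strains from the University of Texas Medical Center. C. albicans UCD FR1 was raised in-house by repeated passage through Sabouraud medium containing inhibitory concentrations of fluconazole.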
# Candida albicans [7] = test: Antimicrobial activity against Candida albicans UCD FRI up to 300 ug/disk by disk diffusion method; type: functional, organism-based; how it was run: as §2
# Nakaseomyces glabratus [8] = test: Antimicrobial activity against Candida glabrata up to 300 ug/disk by disk diffusion method; type: functional, organism-based; how it was run: as §2
SMILES,MIC (Nakaseomyces glabratus [1]),ED50 (Oryctolagus cuniculus),MIC (Candida albicans [2]),MIC (Pichia kudriavzevii [3]),MIC (Candida albicans [4]),Activity (Candida albicans [5]),Activity (Pichia kudriavzevii [6]),Activity (Candida albicans [7]),Activity (Nakaseomyces glabratus [8])
O[C@]12CCCCCC[C@@H]3CCN4CCC[C@@H](CCCCCC[C@@H]5CCN(CCC1)[C@H]2O5)[C@@H]4O3,100 µg/mL,800 nM,100 µg/mL,100 µg/mL,100 µg/mL,,,,
C1CCC[C@@H]2CCCN3CC[C@@H](CCCCCC[C@@H]4CCCN5CC[C@@H](CC1)O[C@@H]45)O[C@@H]23,100 µg/mL,,100 µg/mL,100 µg/mL,100 µg/mL,,,,
OC(Cn1cncn1)(Cn1cncn1)c1ccc(F)cc1F [FLUCONAZOLE],100 µg/mL,,1 µg/mL,100 µg/mL,100 µg/mL,,,,
C1CCC[C@H]2CCCN3CC[C@@H](CCCCCC[C@@H]4CCCN5CC[C@@H](CC1)O[C@@H]45)O[C@@H]23,30 µg/mL,300 nM,100 µg/mL,30 µg/mL,100 µg/mL,,,,
O[C@H]1C[C@H]2CCCCCC[C@@H]3CCN4CCC[C@@H](CCCCCC[C@@H]5CCN(C1)[C@H]2O5)[C@@H]4O3,,6400 nM,,,,inactive,inactive,inactive,inactive
C[C@@H]1[C@H](O)[C@@H](C)/C=C/C=C/C=C/C=C/C=C/C=C/C=C/[C@H](O[C@@H]2O[C@H](C)[C@@H](O)[C@H](N)[C@@H]2O)C[C@@H]2O[C@](O)(C[C@@H](O)C[C@@H](O)[C@H](O)CC[C@@H](O)C[C@@H](O)CC(=O)O[C@H]1C)C[C@H](O)[C@H]2C(=O)O [AMPHOTERICIN B],1 µg/mL,,0.3 µg/mL,,1 µg/mL,,,,
O[C@]12CCCCCC[C@@H]3CCN4CCC[C@H](CCCCCC[C@@H]5CCN(CCC1)[C@H]2O5)[C@@H]4O3 [(+)-DEMETHYLXESTOSPONGIN B],30 µg/mL,,100 µg/mL,30 µg/mL,30 µg/mL,,,,
